pKd: −log10 of the molar value.
Legend:
[1] = target: Stromal cell-derived factor 1 (Homo sapiens, UniProt P48061, A65C/L36C)
[2] = target: T1, Stromal cell-derived factor 1 (Homo sapiens, UniProt P48061); experiment: Binding affinity to His6-SUMO fusion tagged wild type human [U-15N]CXCL12 expressed in Escherichia coli by 2D 1H-15N HMQC NMR spectroscopy
[3] = target: T1, Stromal cell-derived factor 1; experiment: Binding affinity to His6-SUMO fusion tagged wild type human [U-15N]CXCL12 expressed in Escherichia coli assessed as induction of chemical shift perturbations to residues at I4/I6 binding site by 2D 1H-15N HMQC NMR spectroscopy
Outline: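 [U-15N]-CXCL12 WT was made as a His6SUMO fusion in E. coli (Terrific Broth, 1 mM IPTG) and taken from inclusion bodies by Ni-NTA. Combined CSP = ((5ΔδH)2+(ΔδN)2)0.5. Kd came from single-site quadratic fits of the most-perturbed residues, fitted individually and averaged (±SD).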

T1 sequence (P48061 whole entry, the tested form may be a part): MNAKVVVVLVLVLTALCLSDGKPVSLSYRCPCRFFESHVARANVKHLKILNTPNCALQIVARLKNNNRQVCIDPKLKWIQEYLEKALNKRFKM
Chain of Stromal cell-derived factor 1 (Homo sapiens, UniProt P48061, A65C/L36C) (P48061 22-93 L57C/A86C limits assumed): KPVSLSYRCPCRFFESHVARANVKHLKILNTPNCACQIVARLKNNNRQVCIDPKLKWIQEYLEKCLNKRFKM

Row | pKd [1] | Kd [2] | Activity [3] [%] | pKd ([2]; read-out: Kd) | Compound
1 | 4.13 | Dose-dependent effect |  |  | CC(C)O.CCCOc1ccc(C(Nc2ccc(F)cc2)P(=O)(O)O)cc1 (stereo unspecified)
2 |  |  | 16.7 | 2.77 | C[C@H](NC(=O)CCn1ccc2c(Cl)cccc21)C(=O)O
3 |  |  | 12.5 |  | O=C(O)CC1c2ccccc2CCN1C(=O)Nc1cccc(F)c1 (stereo unspecified)
4 |  |  | 12.5 |  | Cc1ccc(NS(=O)(=O)c2ccc(OCC(=O)O)c(C)c2)cc1C
